According to ChEMBL document CHEMBL4038309, “Design and Synthesis of Chlorinated and Fluorinated 7-Azaindenoisoquinolines as Potent Cytotoxic Anticancer Agents That Inhibit Topoisomerase I” (J Med Chem, 2017):
Activity calls are given as the source filed them. The calls are words filed in the database; no cut-off is given here.

Legend:
[1] = tested on: HOP-62; assay: Antiproliferative activity against human HOP62 cells assessed as growth inhibition; format: functional
In short: (§1)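 NCI-60 screen: single-dose pre-screen at 10 μM, then five concentrations from 0.01 to 100 μM. Values beyond the tested range are recorded as 0.01 or 100 μM.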

[2] = Toxicity in zebrafish embryo assessed as survival at 0.01 uM preincubated for 1 hr measured after 96 hrs (reference value: 82.5 +/- 8.4%); design: species or system Danio rerio; settings: zebrafish embryos
[3] = tested on: HCT-116; assay: Antiproliferative activity against human HCT116 cells assessed as growth inhibition; format: functional; in short: as §1
[4] = tested on: OVCAR-3; assay: Antiproliferative activity against human OVCAR3 cells assessed as growth inhibition; format: functional; in short: as §1
[5] = Toxicity in zebrafish embryo assessed as survival at 0.01 uM preincubated for 1 hr measured after 48 hrs (reference value: 84.4 +/- 8.5%); design: species or system Danio rerio; settings: zebrafish embryos
[6] = Toxicity in zebrafish embryo assessed as survival at 1 uM preincubated for 1 hr measured after 24 hrs (reference value: 86.2 +/- 8.5%); design: species or system Danio rerio; settings: zebrafish embryos
[7] = tested on: DU-145; assay: Antiproliferative activity against human DU145 cells assessed as growth inhibition; format: functional; in short: as §1
[8] = Toxicity in zebrafish embryo assessed as survival at 1 uM preincubated for 1 hr measured after 96 hrs (reference value: 82.5 +/- 8.4%); design: species or system Danio rerio; settings: zebrafish embryos
[9] = Toxicity in zebrafish embryo assessed as survival at 0.01 uM preincubated for 1 hr measured after 24 hrs (reference value: 86.2 +/- 8.5%); design: species or system Danio rerio; settings: zebrafish embryos
[10] = Toxicity in zebrafish embryo assessed as survival at 10 uM preincubated for 1 hr measured after 24 to 120 hrs (reference value: 82.5 to 86.2%); design: species or system Danio rerio; settings: zebrafish embryos
[11] = tested on: MCF7; assay: Antiproliferative activity against human MCF7 cells assessed as growth inhibition; format: functional; in short: as §1
[12] = tested on: SF-539; assay: Antiproliferative activity against human SF539 cells assessed as growth inhibition; format: functional; in short: as §1
[13] = Toxicity in zebrafish embryo assessed as survival at 0.1 uM preincubated for 1 hr measured after 24 hrs (reference value: 86.2 +/- 8.5%); design: species or system Danio rerio; settings: zebrafish embryos
[14] = Toxicity in zebrafish embryo assessed as survival at 1 uM preincubated for 1 hr measured after 48 hrs (reference value: 84.4 +/- 8.5%); design: species or system Danio rerio; settings: zebrafish embryos
[15] = tested on: SN12C; assay: Antiproliferative activity against human SN12C cells assessed as growth inhibition; format: functional; in short: as §1
[16] = Toxicity in zebrafish embryo assessed as survival at 0.01 uM preincubated for 1 hr measured after 72 hrs (reference value: 82.5 +/- 8.4%); design: species or system Danio rerio; settings: zebrafish embryos
[17] = tested on: UACC-62; assay: Antiproliferative activity against human UACC62 cells assessed as growth inhibition; format: functional; in short: as §1
[18] = Toxicity in zebrafish embryo assessed as survival at 0.1 uM preincubated for 1 hr measured after 72 hrs (reference value: 82.5 +/- 8.4%); design: species or system Danio rerio; settings: zebrafish embryos
[19] = Toxicity in zebrafish embryo assessed as survival at 0.1 uM preincubated for 1 hr measured after 48 hrs (reference value: 84.4 +/- 8.5%); design: species or system Danio rerio; settings: zebrafish embryos
[20] = Toxicity in zebrafish embryo assessed as survival at 0.1 uM preincubated for 1 hr measured after 96 hrs (reference value: 82.5 +/- 8.4%); design: species or system Danio rerio; settings: zebrafish embryos
[21] = Toxicity in zebrafish embryo assessed as survival at 1 uM preincubated for 1 hr measured after 120 hrs (reference value: 82.5 +/- 8.4%); design: species or system Danio rerio; settings: zebrafish embryos
[22] = Toxicity in zebrafish embryo assessed as survival at 0.1 uM preincubated for 1 hr measured after 120 hrs (reference value: 82.5 +/- 8.4%); design: species or system Danio rerio; settings: zebrafish embryos
[23] = Toxicity in zebrafish embryo assessed as survival at 1 uM preincubated for 1 hr measured after 72 hrs (reference value: 82.5 +/- 8.4%); design: species or system Danio rerio; settings: zebrafish embryos
[24] = Toxicity in zebrafish embryo assessed as survival at 0.01 uM preincubated for 1 hr measured after 120 hrs (reference value: 82.5 +/- 8.4%); design: species or system Danio rerio; settings: zebrafish embryos
[25] = target: T1, DNA topoisomerase 1 (Homo sapiens) (UniProt P11387); assay: Inhibition of recombinant Top1 (unknown origin) assessed as Top 1 mediated DNA cleavage using 3'-[32P]-labeled 117 bp DNA as substrate at 0.1 to 100 uM after 20 mins by PAGE analysis
T1 sequence (whole entry): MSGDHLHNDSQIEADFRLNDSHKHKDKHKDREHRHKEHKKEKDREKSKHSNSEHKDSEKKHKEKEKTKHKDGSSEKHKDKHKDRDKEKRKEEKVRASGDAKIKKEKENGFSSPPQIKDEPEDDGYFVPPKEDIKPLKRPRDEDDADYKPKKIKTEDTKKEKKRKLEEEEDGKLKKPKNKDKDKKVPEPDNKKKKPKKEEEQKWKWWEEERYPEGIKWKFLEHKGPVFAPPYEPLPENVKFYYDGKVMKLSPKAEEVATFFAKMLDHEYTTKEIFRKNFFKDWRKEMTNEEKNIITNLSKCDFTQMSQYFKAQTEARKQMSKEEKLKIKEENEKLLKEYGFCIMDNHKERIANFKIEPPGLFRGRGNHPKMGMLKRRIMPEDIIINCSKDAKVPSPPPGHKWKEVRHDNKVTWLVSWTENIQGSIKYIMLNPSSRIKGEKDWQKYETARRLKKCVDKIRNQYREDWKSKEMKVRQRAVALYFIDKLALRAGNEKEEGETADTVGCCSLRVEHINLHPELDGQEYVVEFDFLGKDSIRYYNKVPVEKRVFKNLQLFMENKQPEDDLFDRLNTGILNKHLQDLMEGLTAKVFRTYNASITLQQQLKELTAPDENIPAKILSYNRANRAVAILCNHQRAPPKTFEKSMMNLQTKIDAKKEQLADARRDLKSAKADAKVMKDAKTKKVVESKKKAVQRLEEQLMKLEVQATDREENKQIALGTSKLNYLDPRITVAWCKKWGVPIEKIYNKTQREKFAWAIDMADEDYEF
In short: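 About 2 nM 3'-[32P]-labeled DNA with recombinant Top1 in 10 mM Tris-HCl pH 7.5, 50 mM KCl, 5 mM MgCl2, 0.1 mM EDTA, 15 μg/mL BSA, 25 °C, 20 min. Compound at 0.1, 1, 10 and 100 μM. Stopped with 0.5% SDS and formamide dye, then run on 20% denaturing PAGE with phosphorimaging.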

[26] = tested on: PBMC; assay: Induction of DNA damage in human PBMC assessed as gamma-H2AX foci formation at 0.1 to 1 uM after 2 hrs by confocal microscopy; format: cell-based
[27] = tested on: CCRF-CEM; assay: Induction of DNA damage in human CCRF-CEM cells assessed as gamma-H2AX foci formation at 0.1 to 1 uM after 2 hrs by confocal microscopy; format: functional, cell-based
[28] = tested on: Danio rerio; assay: Toxicity in zebrafish embryo assessed as increase in yolk sac edema at 0.1 uM preincubated for 1 hr measured after 24 to 120 hrs; settings: in vivo
In short: (§2)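 Wild-type AB zebrafish embryos, 4 clutch replicates of 40 embryos each, held at 28 °C through 120 hpf. Exposed in Petri dishes to 10, 1, 0.1 or 0.01 μM compound in filtered fish water with 0.1% DMSO. Water-only and DMSO controls included. Mortality, hatching and gross malformations observed.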

[29] = species: Danio rerio; assay: Toxicity in zebrafish embryo assessed as hatching rate at 0.1 uM preincubated for 1 hr measured after 24 to 120 hrs; settings: in vivo; in short: as §2
[30] = species: Danio rerio; assay: Toxicity in zebrafish embryo assessed as increase in bent tail at 0.1 uM preincubated for 1 hr measured after 24 to 120 hrs; settings: in vivo; in short: as §2
[31] = target: T2, Tyrosyl-DNA phosphodiesterase 2 (Homo sapiens, UniProt O95551); assay: Inhibition of recombinant human TDP2 using 3'-labeled alpha-[32P]-cordycepin as substrate after 15 mins
T2 sequence (O95551 whole entry): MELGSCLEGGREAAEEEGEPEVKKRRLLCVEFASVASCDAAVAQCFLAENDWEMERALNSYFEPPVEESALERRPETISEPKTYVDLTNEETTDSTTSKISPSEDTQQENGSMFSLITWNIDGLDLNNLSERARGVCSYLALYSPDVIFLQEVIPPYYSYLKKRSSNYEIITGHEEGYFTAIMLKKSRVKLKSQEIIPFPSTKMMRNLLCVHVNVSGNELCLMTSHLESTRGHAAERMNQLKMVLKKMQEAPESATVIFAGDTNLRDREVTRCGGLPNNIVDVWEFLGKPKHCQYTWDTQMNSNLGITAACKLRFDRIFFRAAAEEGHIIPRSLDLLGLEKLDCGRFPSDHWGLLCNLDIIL

| Compound | GI50 [1] [µM] | survival at 96 h, 0.01 µM [2] [%] | GI50 [3] [µM] | GI50 [4] [µM] | survival at 48 h, 0.01 µM [5] [%] | survival at 24 h, 1 µM [6] [%] | GI50 [7] [µM] | survival at 96 h, 1 µM [8] [%] | survival at 24 h, 0.01 µM [9] [%] | survival at 10 µM [10] [%] | GI50 [11] [µM] | GI50 [12] [µM] | survival at 24 h, 0.1 µM [13] [%] | survival at 48 h, 1 µM [14] [%] | survival at 72 h, 0.01 µM [16] [%] | GI50 [17] [µM] | survival at 72 h, 0.1 µM [18] [%] | survival at 48 h, 0.1 µM [19] [%] | survival at 96 h, 0.1 µM [20] [%] | Top1-mediated DNA cleavage activity (active/not active) [25] | also measured |
| --- | --- | --- | --- | --- | --- | --- | --- | --- | --- | --- | --- | --- | --- | --- | --- | --- | --- | --- | --- | --- | --- |
| COc1cnc2c(c1)C(=O)c1c-2n(CCCn2ccnc2)c(=O)c2cc(F)ccc12 | < 0.01 | 87.5 | < 0.01 | 0.043 | 87.5 | 28.8 | < 0.01 | 0 | 87.5 | 0 | < 0.01 | 0.024 | 86.2 | 0 | 87.5 | 0.016 | 45.6 | 62.5 | 45.6 | Active | GI50 [15]: < 0.01 µM; survival at 120 h, 1 µM [21]: 0%; survival at 120 h, 0.1 µM [22]: 45.6%; survival at 72 h, 1 µM [23]: 0%; survival at 120 h, 0.01 µM [24]: 87.5% |
| CC[C@@]1(O)C(=O)OCc2c1cc1n(c2=O)Cc2cc3ccccc3nc2-1 [CAMPTOTHECIN] |  |  |  |  |  |  |  |  |  |  | 0.013 |  |  |  |  |  |  |  |  |  | Activity [26]: Non-Toxic; Activity [27]: Active |
| COc1cnc2c(c1)C(=O)c1c-2n(CCCn2ccnc2)c(=O)c2cc([N+](=O)[O-])ccc12 |  | 45 |  |  | 55.6 | 0 |  | 0 | 62.5 | 0 |  |  | 5.6 | 0 | 45 |  | 0 | 0 | 0 | Active | survival at 120 h, 1 µM [21]: 0%; survival at 120 h, 0.1 µM [22]: 0%; survival at 72 h, 1 µM [23]: 0%; survival at 120 h, 0.01 µM [24]: 45% |
| COc1cc2c3c(n(CCCNCCO)c(=O)c2cc1OC)-c1cc2c(cc1C3=O)OCO2 [LMP-744] |  |  |  |  |  |  |  |  |  |  |  |  |  |  |  |  |  |  |  |  | Activity [26]: Non-Toxic; Activity [27]: Active |
| COc1cnc2c(c1)C(=O)c1c-2n(CCCn2ccnc2)c(=O)c2cc(Cl)ccc12 | 0.02 | 61.8 | 0.014 | 0.12 | 65.6 | 10.6 | 0.043 | 1.2 | 67.5 | 0 | < 0.01 | 0.038 | 55.6 | 1.2 | 63.1 | 0.028 | 51.9 | 54.4 | 50.6 | Active | Activity [28]: Non-Toxic; Activity [29]: Non-Toxic; Activity [30]: Non-Toxic; survival at 120 h, 1 µM [21]: 1.2%; survival at 120 h, 0.1 µM [22]: 50.6%; survival at 72 h, 1 µM [23]: 1.2%; survival at 120 h, 0.01 µM [24]: 61.9% |
| CCNCCCn1c2c(c3ccc(Cl)cc3c1=O)C(=O)c1cc(OC)cnc1-2 | 0.122 |  | 0.203 | 2.13 |  |  | 0.208 |  |  |  | < 0.01 | 0.506 |  |  |  | 0.532 |  |  |  | Active | IC50 [31]: > 111 µM; GI50 [15]: 0.675 µM |
| COc1cnc2c(c1)C(=O)c1c-2n(CCCN2CCC(O)CC2)c(=O)c2cc(Cl)ccc12 | 0.094 |  | 0.098 | 1.42 |  |  | 0.27 |  |  |  | 0.042 | 0.43 |  |  |  | 0.19 |  |  |  | Active | Activity [26]: Non-Toxic; Activity [27]: Active |
